Publication PMC7746607 (Nature, 2020)

Columns and labels:
[1] = target: mouse KSR1-Nanoluc (KSR-bound MEK) (UniProt Q02750+Q61097); assay: NanoBRET in-cell steady-state competition with tram-bo tracer on KSR1-luc; assay type: binding; conditions: MEK1-luc vs KSR1-luc
[2] = target: KSR1-luc (KSR-bound MEK) (UniProt Q02750+Q61097); assay: NanoBRET washout, intracellular residence time on KSR1-luc; assay type: binding, mouse; conditions: 175-minute time course, range of inhibitor concentrations, tram-bo 1 μM
[3] = target: MEK1-luc (Homo sapiens, UniProt Q02750); assay: NanoBRET washout, intracellular residence time on MEK1-luc; assay type: binding; conditions: 175-minute time course, tram-bo 1 μM
[4] = target: RET-luc (Homo sapiens, UniProt P07949); assay: NanoBRET control kinase dose response, RET-luc; assay type: binding; conditions: 293T cells, tram-bo or tracer K5
[5] = target: SRC-luc (Homo sapiens, UniProt P12931); assay: NanoBRET control kinase dose response, SRC-luc; assay type: binding; conditions: 293T cells, tram-bo or tracer K4
[6] = target: BRAF and MEK1 interaction (Homo sapiens, UniProt Q02750); assay: IP/WB of endogenous MEK1 from HCT116 cells, BRAF pulldown; assay type: cell-based; conditions: HCT116, 200 nM, 1 hour
Summary of the method: (§1)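 HCT116 cells were plated 48 h to ~70% confluency, then transfected (Lipofectamine 3000) with FLAG-KSR1 (2.3 μg, WT) or FLAG-BRAF (10 μg, WT). At 24 h cells got 0.1% DMSO or 200 nM test compound for 1 h, then were lysed in NP-40 buffer on ice for 30 min. 250 μg lysate was rotated 4 h at 4 °C with anti-MEK1/Protein A resin, with an IgG control. Anti-FLAG immunoblot; three independent experiments.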

[7] = target: KSR1 and MEK1 interaction (UniProt Q02750+Q61097); assay type: cell-based, mouse KSR1, human HCT116 cells; conditions: HCT116, wild-type KSR1, 200 nM, 1 hour
Summary of the method: as §1

Chain of MEK1-luc (Q02750 whole entry): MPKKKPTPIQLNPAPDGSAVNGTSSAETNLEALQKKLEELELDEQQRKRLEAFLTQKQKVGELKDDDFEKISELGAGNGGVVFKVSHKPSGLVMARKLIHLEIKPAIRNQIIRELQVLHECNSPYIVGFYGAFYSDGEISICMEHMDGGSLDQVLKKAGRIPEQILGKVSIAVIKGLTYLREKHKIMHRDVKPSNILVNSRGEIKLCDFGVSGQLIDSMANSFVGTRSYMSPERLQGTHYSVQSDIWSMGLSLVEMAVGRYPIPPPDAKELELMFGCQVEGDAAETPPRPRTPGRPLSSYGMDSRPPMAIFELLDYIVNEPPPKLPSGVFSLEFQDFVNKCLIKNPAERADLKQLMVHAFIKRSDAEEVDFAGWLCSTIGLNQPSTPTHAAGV
Chain of mouse KSR1-Nanoluc (KSR-bound MEK) (Q02750 whole entry): as above
Chain of mouse KSR1-Nanoluc (KSR-bound MEK) (Q61097 whole entry): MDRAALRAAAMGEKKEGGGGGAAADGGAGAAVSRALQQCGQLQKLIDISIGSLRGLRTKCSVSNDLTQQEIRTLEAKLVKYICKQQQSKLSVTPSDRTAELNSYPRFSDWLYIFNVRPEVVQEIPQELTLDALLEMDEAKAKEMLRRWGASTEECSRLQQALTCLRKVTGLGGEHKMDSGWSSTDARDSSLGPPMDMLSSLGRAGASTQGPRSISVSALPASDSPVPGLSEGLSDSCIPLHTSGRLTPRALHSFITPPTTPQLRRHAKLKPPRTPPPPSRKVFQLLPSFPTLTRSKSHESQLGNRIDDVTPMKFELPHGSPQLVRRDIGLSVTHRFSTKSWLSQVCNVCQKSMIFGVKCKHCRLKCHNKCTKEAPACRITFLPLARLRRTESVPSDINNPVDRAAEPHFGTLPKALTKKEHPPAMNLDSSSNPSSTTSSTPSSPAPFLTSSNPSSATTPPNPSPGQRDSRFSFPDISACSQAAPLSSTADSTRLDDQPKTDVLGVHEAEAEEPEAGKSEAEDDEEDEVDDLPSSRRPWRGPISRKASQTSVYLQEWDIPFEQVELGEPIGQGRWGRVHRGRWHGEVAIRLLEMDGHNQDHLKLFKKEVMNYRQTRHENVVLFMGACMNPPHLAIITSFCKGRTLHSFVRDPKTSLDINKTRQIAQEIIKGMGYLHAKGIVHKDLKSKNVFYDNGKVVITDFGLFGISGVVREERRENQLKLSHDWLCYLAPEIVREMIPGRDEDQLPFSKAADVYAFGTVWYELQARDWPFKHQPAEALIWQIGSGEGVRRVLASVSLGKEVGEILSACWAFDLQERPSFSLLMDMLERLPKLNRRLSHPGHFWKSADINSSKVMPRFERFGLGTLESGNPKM
Chain of BRAF and MEK1 interaction (Q02750 whole entry): as the sequence (Q02750 whole entry) above
Chain of KSR1-luc (KSR-bound MEK) (Q02750 whole entry): as above
Chain of KSR1-luc (KSR-bound MEK) (Q61097 whole entry): as the sequence (Q61097 whole entry) above
Chain of KSR1 and MEK1 interaction (Q02750 whole entry): as the sequence (Q02750 whole entry) above
Chain of KSR1 and MEK1 interaction (Q61097 whole entry): as the sequence (Q61097 whole entry) above
Chain of RET-luc (P07949 29-1114): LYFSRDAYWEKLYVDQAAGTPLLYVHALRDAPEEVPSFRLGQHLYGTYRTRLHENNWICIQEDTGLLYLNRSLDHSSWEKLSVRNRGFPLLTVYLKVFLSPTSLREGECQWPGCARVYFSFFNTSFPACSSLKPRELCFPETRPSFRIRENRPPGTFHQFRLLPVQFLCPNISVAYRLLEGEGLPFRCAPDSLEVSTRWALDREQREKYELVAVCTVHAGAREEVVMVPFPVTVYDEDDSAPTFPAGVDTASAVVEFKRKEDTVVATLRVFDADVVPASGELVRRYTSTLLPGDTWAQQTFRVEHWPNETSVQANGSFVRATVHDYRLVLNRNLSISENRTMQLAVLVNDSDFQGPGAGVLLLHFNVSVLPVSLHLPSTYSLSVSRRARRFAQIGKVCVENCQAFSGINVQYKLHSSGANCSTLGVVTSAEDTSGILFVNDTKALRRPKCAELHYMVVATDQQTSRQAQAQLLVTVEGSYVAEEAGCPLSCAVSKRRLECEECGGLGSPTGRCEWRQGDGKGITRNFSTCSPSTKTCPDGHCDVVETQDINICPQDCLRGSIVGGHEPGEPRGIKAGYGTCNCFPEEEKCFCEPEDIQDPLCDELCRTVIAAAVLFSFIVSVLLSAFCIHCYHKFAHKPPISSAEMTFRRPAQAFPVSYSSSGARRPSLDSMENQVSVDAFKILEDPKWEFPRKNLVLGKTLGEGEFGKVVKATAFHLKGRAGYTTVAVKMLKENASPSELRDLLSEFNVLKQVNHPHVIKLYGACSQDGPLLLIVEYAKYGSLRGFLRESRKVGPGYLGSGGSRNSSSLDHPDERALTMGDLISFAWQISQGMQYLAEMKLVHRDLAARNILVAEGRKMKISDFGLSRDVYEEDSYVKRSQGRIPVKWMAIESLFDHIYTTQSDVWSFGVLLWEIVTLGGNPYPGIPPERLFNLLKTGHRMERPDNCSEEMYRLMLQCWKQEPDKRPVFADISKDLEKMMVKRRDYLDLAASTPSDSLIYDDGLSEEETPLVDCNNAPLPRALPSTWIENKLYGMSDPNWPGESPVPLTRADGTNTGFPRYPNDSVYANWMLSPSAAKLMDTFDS
Chain of SRC-luc (P12931 whole entry): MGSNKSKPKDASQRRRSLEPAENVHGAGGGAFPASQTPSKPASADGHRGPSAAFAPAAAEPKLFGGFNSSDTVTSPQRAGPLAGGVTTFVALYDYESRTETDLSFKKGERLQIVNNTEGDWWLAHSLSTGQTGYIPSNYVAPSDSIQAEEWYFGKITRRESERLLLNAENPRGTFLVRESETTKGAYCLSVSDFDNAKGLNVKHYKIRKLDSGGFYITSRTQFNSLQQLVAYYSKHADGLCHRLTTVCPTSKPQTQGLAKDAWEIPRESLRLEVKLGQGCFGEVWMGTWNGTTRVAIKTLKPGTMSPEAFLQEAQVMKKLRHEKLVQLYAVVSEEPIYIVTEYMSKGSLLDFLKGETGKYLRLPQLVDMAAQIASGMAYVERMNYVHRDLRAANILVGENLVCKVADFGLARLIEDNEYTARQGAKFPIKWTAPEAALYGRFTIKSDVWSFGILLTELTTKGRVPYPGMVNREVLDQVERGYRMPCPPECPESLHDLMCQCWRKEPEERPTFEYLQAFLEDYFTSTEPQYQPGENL

Row | difference in potency (IC50) between KSR1-luc and MEK1-luc [1] | dissociation after washout on KSR1-luc (BRET signal recovery) [2] | dissociation after washout on MEK1-luc [3] | dose response on RET-luc [4] | dose response on SRC-luc [5] | co-immunoprecipitation of BRAF via endogenous MEK [6] | co-immunoprecipitation of KSR1 via endogenous MEK [7] | Structure (SMILES)
1 | ~ 20 fold | dissociated more readily | dissociated more readily | – | – | – | – | O=C(c1ccc(F)c(F)c1Nc1ccc(I)cc1F)N1CC(O)([C@@H]2CCCCN2)C1 [cobimetinib, Cobimetinib]
2 | – | – | – | no discernible dose response | no discernible dose response | diminished binding of BRAF | sustained pulldown of KSR1 | CC(=O)Nc1cccc(-n2c(=O)n(C3CC3)c(=O)c3c(Nc4ccc(I)cc4F)n(C)c(=O)c(C)c32)c1 [trametinib, Trametinib]
